# Results as given in ChEMBL document CHEMBL5678799 (Biochem J, 2009).
# Activity calls are given as the source filed them. The rule behind the calls is not given here.
# What was measured:
# [1] = target: Mitogen-activated protein kinase 1 (Homo sapiens) (UniProt P28482); experiment: Inhibition of recombinant human N-terminal GST-tagged ERK2 (2 to 360 residues) expressed in Escherichia coli assessed as remaining activity at 10 uM using MBP as substrate incubated for 30 mins in presence of [gamma-33P]ATP by filter binding method relative to control
# Summary of the method: (§1)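 Incubation was 30 min at room temperature (21 °C) under conditions linear with time and enzyme amount. Activity is reported as percent of control lacking compound, triplicate mean ± S.D.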
# [2] = target: Calcium/calmodulin-dependent protein kinase type 1 (Homo sapiens) (UniProt Q14012); experiment: Inhibition of recombinant human N-terminal GST-tagged CAMK1alpha (2 to 369 residues) expressed in Escherichia coli assessed as remaining activity at 10 uM using YLRRRLSDSNF as substrate incubated for 30 mins in presence of [gamma-33P]ATP by filter binding method relative to control
# Summary of the method: (§2)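 Run robotically for 30 min at 21 °C under linear conditions. Compound at 1 or 10 µM. Percentage activity remaining versus control without compound, triplicate mean ± S.D.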
# [3] = target: Insulin receptor-related protein (Homo sapiens) (UniProt P14616); experiment: Inhibition of recombinant human N-terminal His6-tagged IRR (944 to 1236 residues) expressed in baculovirus infected Sf21 cells assessed as remaining activity at 10 uM using MBP as substrate incubated for 30 mins in presence of [gamma-33P]ATP by filter binding method relative to control
# mTORC2 (Homo sapiens) = mTORC2 (Homo sapiens) (UniProt P42345+Q6R327+Q9BVC4+Q9BPZ7); conditions: HEK293, dose 30-1000 nM, time 30.0 min
# [4] = target: Mitogen-activated protein kinase 11 (Homo sapiens) (UniProt Q15759); experiment: Inhibition of recombinant human N-terminal GST-tagged P38beta (1 to 364 residues) expressed in Escherichia coli assessed as remaining activity at 10 uM using MBP as substrate incubated for 30 mins in presence of [gamma-33P]ATP by filter binding method relative to control
# Summary of the method: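 Panel assays were run for 30 min at 21 °C, within the linear range for time and enzyme. […] Results are percent activity remaining relative to compound-free control, averaged from triplicate ± S.D.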
# [5] = target: Maternal embryonic leucine zipper kinase (Homo sapiens) (UniProt Q14680); experiment: Inhibition of recombinant human N-terminal GST/C-terminal His6-tagged MELK (2 to 651 residues) expressed in Escherichia coli assessed as remaining activity at 1 uM using KKLNRTLSFAEPG as substrate incubated for 30 mins in presence of [gamma-33P]ATP by filter binding method relative to control; summary of the method: as §1
# [6] = target: Casein kinase II subunit alpha (Homo sapiens) (UniProt P68400); experiment: Inhibition of recombinant human N-terminal His6-tagged CK2alpha1 (2 to 391 residues) expressed in Escherichia coli assessed as remaining activity at 1 uM using RRRDDDSDDD as substrate incubated for 30 mins in presence of [gamma-33P]ATP by filter binding method relative to control
# Summary of the method: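 Radiometric panel assay run robotically at 21 °C for 30 min, linear in time and enzyme. […] Activity is expressed as percentage of the compound-omitted control, averaged from triplicates ± S.D.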
# [7] = target: Insulin receptor-related protein (Homo sapiens) (UniProt P14616); experiment: Inhibition of recombinant human N-terminal His6-tagged IRR (944 to 1236 residues) expressed in baculovirus infected Sf21 cells assessed as remaining activity at 1 uM using MBP as substrate incubated for 30 mins in presence of [gamma-33P]ATP by filter binding method relative to control
# mTORC1 (Homo sapiens) = mTORC1 (Homo sapiens) (UniProt P42345+Q8N122+Q9BVC4); conditions: HEK293, dose 100-300 nM, time 30.0 min
# [8] = target: Mitogen-activated protein kinase 8 (Homo sapiens) (UniProt P45983); experiment: Inhibition of recombinant human His6-tagged JNK1alpha1 (1 to 384 residues) expressed in baculovirus infected Sf21 cells assessed as remaining activity at 1 uM using ATF2 as substrate incubated for 30 mins in presence of [gamma-33P]ATP by filter binding method relative to control
# Summary of the method: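 Robotic radiometric panel assay, 30 min at room temperature (21 °C), with 10 mM magnesium acetate. […] Compound at 1 or 10 µM. Residual activity expressed relative to compound-free control; triplicate average ± S.D.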
# [9] = target: Protein kinase C alpha type (Homo sapiens) (UniProt P17252); experiment: Inhibition of recombinant human N-terminal His6-tagged PKCalpha (1 to 672 residues) expressed in baculovirus infected Sf21 cells assessed as remaining activity at 1 uM using Histone H1 as substrate incubated for 30 mins in presence of [gamma-33P]ATP by filter binding method relative to control
# [10] = target: Mitogen-activated protein kinase 3 (Homo sapiens) (UniProt P27361); experiment: Inhibition of recombinant human N-terminal GST-tagged ERK1 (2 to 379 residues) expressed in Escherichia coli assessed as remaining activity at 10 uM using MBP as substrate incubated for 30 mins in presence of [gamma-33P]ATP by filter binding method relative to control
# Summary of the method: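 Kinase panel run robotically at 21 °C for 30 min, linear in time and enzyme. […] Compound tested at 1 or 10 µM. Activity given as percentage of incubations without compound, mean of triplicates ± S.D.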
# [11] = target: Dual specificity tyrosine-phosphorylation-regulated kinase 2 (Homo sapiens) (UniProt Q92630); experiment: Inhibition of recombinant human N-terminal GST-tagged DYRK2 (3 to 528 residues) expressed in Escherichia coli assessed as remaining activity at 1 uM using KKISGRLSPIMTEQ as substrate incubated for 30 mins in presence of [gamma-33P]ATP by filter binding method relative to control; summary of the method: as §2
# [12] = target: Tyrosine-protein kinase Lck (Homo sapiens) (UniProt P06239); experiment: Inhibition of recombinant human N-terminal His6-tagged LCK (2 to 509 residues) expressed in baculovirus infected Sf21 cells assessed as remaining activity at 1 uM using KVEKIGEGTYGVVYK as substrate incubated for 30 mins in presence of [gamma-33P]ATP by filter binding method relative to control
# Summary of the method: (§3)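 Assays ran 30 min at 21 °C, robotically and in the linear range. Remaining activity is given relative to incubations lacking compound, as the average of triplicate determinations ± S.D.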
# [13] = target: Serine/threonine-protein kinase D1 (Homo sapiens) (UniProt Q15139); experiment: Inhibition of recombinant human N-terminal His6-tagged PKD1 (2 to 912 residues) expressed in baculovirus infected Sf21 cells assessed as remaining activity at 1 uM using KKLNRTLSVA as substrate incubated for 30 mins in presence of [gamma-33P]ATP by filter binding method relative to control
# [14] = target: Serine/threonine-protein kinase BRSK2 (Homo sapiens) (UniProt Q8IWQ3); experiment: Inhibition of recombinant human N-terminal His6-tagged BRSK2 (2 to 674 residues) expressed in baculovirus infected Sf21 cells assessed as remaining activity at 1 uM using KKLNRTLSFAEPG as substrate incubated for 30 mins in presence of [gamma-33P]ATP by filter binding method relative to control; summary of the method: as §3
# Insulin receptor-related protein (Homo sapiens), sequence (P14616 27-742 limits assumed): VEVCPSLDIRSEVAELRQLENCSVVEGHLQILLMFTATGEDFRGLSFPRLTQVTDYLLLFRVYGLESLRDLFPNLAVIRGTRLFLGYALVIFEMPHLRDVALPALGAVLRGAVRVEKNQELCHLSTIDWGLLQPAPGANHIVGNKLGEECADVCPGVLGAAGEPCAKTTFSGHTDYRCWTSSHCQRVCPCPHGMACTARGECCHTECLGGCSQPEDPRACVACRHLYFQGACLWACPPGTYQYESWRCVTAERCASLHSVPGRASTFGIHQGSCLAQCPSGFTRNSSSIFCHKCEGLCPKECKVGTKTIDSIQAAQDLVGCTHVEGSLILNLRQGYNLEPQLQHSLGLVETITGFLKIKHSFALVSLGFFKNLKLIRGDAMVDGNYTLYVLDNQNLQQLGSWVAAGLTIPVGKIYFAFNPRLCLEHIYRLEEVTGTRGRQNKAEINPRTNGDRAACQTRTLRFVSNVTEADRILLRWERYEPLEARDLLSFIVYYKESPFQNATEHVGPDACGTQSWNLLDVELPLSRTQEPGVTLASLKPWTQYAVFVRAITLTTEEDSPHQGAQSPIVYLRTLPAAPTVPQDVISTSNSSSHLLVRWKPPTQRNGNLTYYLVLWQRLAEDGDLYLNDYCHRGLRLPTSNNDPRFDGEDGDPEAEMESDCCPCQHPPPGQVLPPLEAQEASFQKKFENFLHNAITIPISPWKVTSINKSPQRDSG
# Insulin receptor-related protein (Homo sapiens), sequence (P14616 747-1297 limits assumed): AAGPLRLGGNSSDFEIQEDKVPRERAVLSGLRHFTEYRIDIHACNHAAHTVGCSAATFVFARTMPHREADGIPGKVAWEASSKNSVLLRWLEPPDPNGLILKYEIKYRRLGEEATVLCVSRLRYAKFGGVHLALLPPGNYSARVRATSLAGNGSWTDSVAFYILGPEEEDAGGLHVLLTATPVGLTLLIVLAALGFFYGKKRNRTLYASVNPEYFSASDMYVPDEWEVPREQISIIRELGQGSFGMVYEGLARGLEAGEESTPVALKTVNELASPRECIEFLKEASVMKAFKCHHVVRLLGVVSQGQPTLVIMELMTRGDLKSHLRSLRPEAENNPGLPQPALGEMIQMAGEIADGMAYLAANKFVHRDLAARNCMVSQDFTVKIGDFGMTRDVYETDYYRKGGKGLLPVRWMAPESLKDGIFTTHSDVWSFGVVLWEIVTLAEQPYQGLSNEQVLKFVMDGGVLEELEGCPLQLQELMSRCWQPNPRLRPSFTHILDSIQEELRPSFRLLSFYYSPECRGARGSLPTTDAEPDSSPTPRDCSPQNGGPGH
# Mitogen-activated protein kinase 11 (Homo sapiens), sequence (Q15759 whole entry, the tested form may be a part): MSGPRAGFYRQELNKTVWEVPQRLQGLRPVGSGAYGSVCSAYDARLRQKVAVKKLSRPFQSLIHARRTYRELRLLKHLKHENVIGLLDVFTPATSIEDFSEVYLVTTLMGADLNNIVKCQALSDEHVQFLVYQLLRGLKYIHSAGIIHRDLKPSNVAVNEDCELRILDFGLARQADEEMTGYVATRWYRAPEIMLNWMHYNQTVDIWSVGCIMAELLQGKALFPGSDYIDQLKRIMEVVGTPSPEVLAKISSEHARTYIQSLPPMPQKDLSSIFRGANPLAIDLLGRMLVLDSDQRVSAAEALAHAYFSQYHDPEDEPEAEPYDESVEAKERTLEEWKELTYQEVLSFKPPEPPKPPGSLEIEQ
# Mitogen-activated protein kinase 8 (Homo sapiens), sequence (P45983 whole entry, the tested form may be a part): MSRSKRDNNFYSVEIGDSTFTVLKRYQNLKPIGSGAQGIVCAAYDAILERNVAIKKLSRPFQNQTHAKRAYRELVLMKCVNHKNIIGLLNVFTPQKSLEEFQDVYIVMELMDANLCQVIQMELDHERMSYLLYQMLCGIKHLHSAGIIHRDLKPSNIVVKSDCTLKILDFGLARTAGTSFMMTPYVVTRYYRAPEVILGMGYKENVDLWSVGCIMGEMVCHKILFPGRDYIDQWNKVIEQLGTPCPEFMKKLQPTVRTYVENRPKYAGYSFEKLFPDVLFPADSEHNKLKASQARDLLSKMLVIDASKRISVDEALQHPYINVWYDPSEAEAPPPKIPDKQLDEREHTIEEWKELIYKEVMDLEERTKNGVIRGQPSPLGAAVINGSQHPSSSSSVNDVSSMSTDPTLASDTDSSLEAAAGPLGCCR
# Tyrosine-protein kinase Lck (Homo sapiens), sequence (P06239 2-509 limits assumed): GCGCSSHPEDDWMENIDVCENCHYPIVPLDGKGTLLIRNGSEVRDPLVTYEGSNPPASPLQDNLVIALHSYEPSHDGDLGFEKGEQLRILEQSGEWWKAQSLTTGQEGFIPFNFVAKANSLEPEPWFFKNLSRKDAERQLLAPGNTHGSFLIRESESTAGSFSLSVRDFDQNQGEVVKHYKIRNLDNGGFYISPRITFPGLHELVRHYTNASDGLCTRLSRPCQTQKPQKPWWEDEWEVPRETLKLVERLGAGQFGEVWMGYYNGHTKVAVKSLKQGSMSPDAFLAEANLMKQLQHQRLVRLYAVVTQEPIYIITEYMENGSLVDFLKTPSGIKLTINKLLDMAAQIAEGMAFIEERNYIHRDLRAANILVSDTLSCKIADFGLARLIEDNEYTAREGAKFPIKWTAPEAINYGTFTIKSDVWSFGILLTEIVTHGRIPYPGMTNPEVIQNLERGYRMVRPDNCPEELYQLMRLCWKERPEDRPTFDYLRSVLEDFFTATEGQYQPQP
# Maternal embryonic leucine zipper kinase (Homo sapiens), sequence (Q14680 whole entry, looked up, the tested form may be a part): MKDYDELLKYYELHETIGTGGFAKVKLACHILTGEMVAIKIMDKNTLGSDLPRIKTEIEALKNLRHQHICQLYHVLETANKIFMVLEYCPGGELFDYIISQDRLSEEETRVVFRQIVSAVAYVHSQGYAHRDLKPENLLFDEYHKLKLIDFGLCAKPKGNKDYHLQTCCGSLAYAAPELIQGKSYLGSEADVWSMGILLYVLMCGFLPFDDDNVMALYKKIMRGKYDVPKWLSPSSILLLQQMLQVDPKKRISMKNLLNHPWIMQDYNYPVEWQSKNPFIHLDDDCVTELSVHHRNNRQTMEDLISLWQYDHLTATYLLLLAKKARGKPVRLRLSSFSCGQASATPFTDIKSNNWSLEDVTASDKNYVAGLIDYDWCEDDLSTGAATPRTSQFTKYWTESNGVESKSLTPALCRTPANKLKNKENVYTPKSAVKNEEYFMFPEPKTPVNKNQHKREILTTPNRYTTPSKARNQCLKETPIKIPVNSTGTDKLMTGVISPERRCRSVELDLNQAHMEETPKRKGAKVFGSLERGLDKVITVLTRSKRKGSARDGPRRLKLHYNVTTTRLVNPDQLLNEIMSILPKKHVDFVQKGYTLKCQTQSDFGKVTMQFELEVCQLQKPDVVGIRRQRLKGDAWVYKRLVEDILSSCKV
# Casein kinase II subunit alpha (Homo sapiens), sequence (P68400 whole entry, looked up, the tested form may be a part): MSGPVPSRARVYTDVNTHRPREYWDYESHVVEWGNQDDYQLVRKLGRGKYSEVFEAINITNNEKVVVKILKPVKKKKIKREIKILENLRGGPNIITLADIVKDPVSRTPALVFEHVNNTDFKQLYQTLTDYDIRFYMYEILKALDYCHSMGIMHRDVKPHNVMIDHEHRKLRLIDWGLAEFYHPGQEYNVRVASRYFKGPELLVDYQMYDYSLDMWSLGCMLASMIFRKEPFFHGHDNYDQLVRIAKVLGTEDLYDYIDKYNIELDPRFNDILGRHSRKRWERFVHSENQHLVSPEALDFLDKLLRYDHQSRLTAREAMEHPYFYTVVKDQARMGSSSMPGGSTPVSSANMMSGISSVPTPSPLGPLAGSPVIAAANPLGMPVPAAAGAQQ
# Mitogen-activated protein kinase 1 (Homo sapiens), sequence (P28482 whole entry, the tested form may be a part): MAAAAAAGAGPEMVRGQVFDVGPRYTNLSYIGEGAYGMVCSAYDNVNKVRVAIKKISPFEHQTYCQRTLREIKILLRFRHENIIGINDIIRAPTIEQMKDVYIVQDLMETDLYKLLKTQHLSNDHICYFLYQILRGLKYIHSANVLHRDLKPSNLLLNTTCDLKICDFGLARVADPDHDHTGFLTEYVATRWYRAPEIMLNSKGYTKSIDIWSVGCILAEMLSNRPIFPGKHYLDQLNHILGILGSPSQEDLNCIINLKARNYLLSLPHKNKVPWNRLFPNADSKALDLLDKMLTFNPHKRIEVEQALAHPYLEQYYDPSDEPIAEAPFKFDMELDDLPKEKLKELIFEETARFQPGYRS
smiles,measurement,setting,value
COc1ccc(-c2ccc3c(N4CCOCC4)nc(N4C[C@@H](C)O[C@@H](C)C4)nc3n2)cc1CO [Ku-0063794],Activity,[1],92%
same,Activity,[2],101%
same,Activity,[3],71%
same,inhibition,mTORC2 (Homo sapiens),Active
same,Activity,[4],83%
same,Activity,[5],91%
same,Activity,[6],104%
same,Activity,[7],105%
same,inhibition,mTORC1 (Homo sapiens),100%
same,Activity,[8],80%
same,Activity,[9],106%
same,Activity,[10],87%
same,Activity,[11],92%
same,Activity,[12],69%
same,Activity,[13],80%
same,Activity,[14],90%
